Publication PMC2229510 (The Journal of General Physiology, 2001)
Read-outs that look alike come from different tables or passages of the source.

Legend:
QQQQ receptor = QQQQ receptor (Salmonella typhimurium, UniProt P02941, E302Q/E491Q); assay: L-aspartate binding to QQQQ receptor; settings: given binding constant for QQQQ receptor
[1] = biological target: aspartate receptor QEEE receptor–kinase signaling complex (Salmonella typhimurium, UniProt P02941, Q309E); assay: in vitro receptor-coupled kinase assay, attractant titration, QEEE receptor; assay type: biochemical, S. typhimurium
[2] = biological target: aspartate receptor EQEE receptor–kinase signaling complex (Salmonella typhimurium, UniProt P02941, E302Q/Q295E/Q309E); assay: in vitro receptor-coupled kinase assay, attractant titration, EQEE receptor; assay type: biochemical, S. typhimurium
[3] = biological target: aspartate receptor EEQE receptor–kinase signaling complex (Salmonella typhimurium, UniProt P02941, Q295E); assay: in vitro receptor-coupled kinase assay, attractant titration, EEQE receptor; assay type: biochemical, S. typhimurium
[4] = biological target: aspartate receptor EEEQ receptor–kinase signaling complex (Salmonella typhimurium, UniProt P02941, E491Q/Q295E/Q309E); assay: in vitro receptor-coupled kinase assay, attractant titration, EEEQ receptor; assay type: biochemical, S. typhimurium
[5] = biological target: aspartate receptor QEQE (wild type) receptor–kinase signaling complex (Salmonella typhimurium, UniProt P02941); assay: in vitro receptor-coupled kinase assay, attractant titration, QEQE; assay type: biochemical, S. typhimurium
Outline: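 Native E. coli membranes carrying the receptor (about 10% of total protein) were mixed with purified CheA, CheW and excess CheY to reconstitute the signaling complex, with receptor in the low micromolar range. Kinase activity was read as radiolabeled phospho-CheY at 10-s initial-rate points across α-methyl-aspartate concentrations, normalized to the no-attractant maximum, with three measurements per point. K1/2 and Hill coefficient came from a multisite Hill fit using free attractant concentration.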

[6] = biological target: aspartate receptor QQEE receptor–kinase signaling complex (Salmonella typhimurium, UniProt P02941, E302Q/Q309E); assay: in vitro receptor-coupled kinase assay, attractant titration, QQEE receptor; assay type: biochemical, S. typhimurium
[7] = biological target: aspartate receptor EQQE receptor–kinase signaling complex (Salmonella typhimurium, UniProt P02941, E302Q/Q295E); assay: in vitro receptor-coupled kinase assay, attractant titration, EQQE receptor; assay type: biochemical, S. typhimurium
[8] = biological target: aspartate receptor QEEQ receptor–kinase signaling complex (Salmonella typhimurium, UniProt P02941, E491Q/Q309E); assay: in vitro receptor-coupled kinase assay, attractant titration, QEEQ receptor; assay type: biochemical, S. typhimurium
[9] = biological target: aspartate receptor EQEQ receptor–kinase signaling complex (Salmonella typhimurium, UniProt P02941, E302Q/E491Q/Q295E/Q309E); assay: in vitro receptor-coupled kinase assay, attractant titration, EQEQ receptor; assay type: biochemical, S. typhimurium
[10] = biological target: aspartate receptor EEQQ receptor–kinase signaling complex (Salmonella typhimurium, UniProt P02941, E491Q/Q295E); assay: in vitro receptor-coupled kinase assay, attractant titration, EEQQ receptor; assay type: biochemical, S. typhimurium
[11] = biological target: aspartate receptor QQQE receptor–kinase signaling complex (Salmonella typhimurium, UniProt P02941, E302Q); assay: in vitro receptor-coupled kinase assay, attractant titration, QQQE receptor; assay type: biochemical, S. typhimurium
[12] = biological target: aspartate receptor QQEQ receptor–kinase signaling complex (Salmonella typhimurium, UniProt P02941, E302Q/E491Q/Q309E); assay: in vitro receptor-coupled kinase assay, attractant titration, QQEQ receptor; assay type: biochemical, S. typhimurium
[13] = biological target: aspartate receptor QEQQ receptor–kinase signaling complex (Salmonella typhimurium, UniProt P02941, E491Q); assay: in vitro receptor-coupled kinase assay, attractant titration, QEQQ receptor; assay type: biochemical, S. typhimurium
[14] = biological target: aspartate receptor EQQQ receptor–kinase signaling complex (Salmonella typhimurium, UniProt P02941, E302Q/E491Q/Q295E); assay: in vitro receptor-coupled kinase assay, attractant titration, EQQQ receptor; assay type: biochemical, S. typhimurium
[15] = biological target: aspartate receptor QQQQ receptor–kinase signaling complex (Salmonella typhimurium, UniProt P02941, E302Q/E491Q); assay: in vitro receptor-coupled kinase assay, attractant titration, QQQQ receptor; assay type: biochemical, S. typhimurium
[16] = biological target: aspartate receptor–kinase signaling complex (Salmonella enterica subsp. enterica serovar Typhimurium, UniProt P02941); assay type: biochemical, S. typhimurium; settings: pure off-state, extrapolated from the correlation

## N[C@@H](CC(=O)O)C(=O)O [L-aspartate]
QQQQ receptor
  free energy driving force toward the off-state on binding: exceeding 8 kcal mol^−1

## CC(N)(CC(=O)O)C(=O)O (racemic) [α-methyl-aspartate, α-methyl-D,L-aspartate]
[1]
  IC50: 9 ± 1 µM
[1]; QEEE receptor, attractant titration, Hill fit
  Measured Hill coefficient: 1.7 ± 0.1
[2]
  IC50: 16 ± 4 µM
[2]; EQEE receptor, attractant titration, Hill fit
  Measured Hill coefficient: 1.6 ± 0.4
[3]
  IC50: 23 ± 2 µM
[3]; EEQE receptor, attractant titration, Hill fit
  Measured Hill coefficient: 1.8 ± 0.1
[4]
  IC50: 9 ± 3 µM
[4]; EEEQ receptor, attractant titration, Hill fit
  Measured Hill coefficient: 1.1 ± 0.4
[5]
  IC50: 23 ± 4 µM
[5]; QEQE (wild type) receptor, attractant titration, Hill fit
  Measured Hill coefficient: 1.8 ± 0.1
[6]
  IC50: 31 ± 2 µM
[6]; QQEE receptor, attractant titration, Hill fit
  Measured Hill coefficient: 2.2 ± 0.2
[7]
  IC50: 14 ± 2 µM
[7]; EQQE receptor, attractant titration, Hill fit
  Measured Hill coefficient: 2.1 ± 0.3
[8]
  IC50: 19 ± 2 µM
[8]; QEEQ receptor, attractant titration, Hill fit
  Measured Hill coefficient: 2.4 ± 0.5
[9]
  IC50: 14 ± 1 µM
[9]; EQEQ receptor, attractant titration, Hill fit
  Measured Hill coefficient: 2.9 ± 0.3
[10]
  IC50: 19 ± 2 µM
[10]; EEQQ receptor, attractant titration, Hill fit
  Measured Hill coefficient: 1.9 ± 0.2
[11]
  IC50: 98 ± 4 µM
[11]; QQQE receptor, attractant titration, Hill fit
  Measured Hill coefficient: 3.3 ± 0.4
[12]
  IC50: 54 ± 6 µM
[12]; QQEQ receptor, attractant titration, Hill fit
  Measured Hill coefficient: 2.0 ± 0.5
[13]
  IC50: 62 ± 3 µM
[13]; QEQQ receptor, attractant titration, Hill fit
  Measured Hill coefficient: 2.2 ± 0.3
[14]
  IC50: 39 ± 4 µM
[14]; EQQQ receptor, attractant titration, Hill fit
  Measured Hill coefficient: 2.0 ± 0.3
[15]
  IC50: 97 ± 4 µM
[15]; QQQQ receptor, attractant titration, Hill fit
  Measured Hill coefficient: 2.2 ± 0.2
[16]
  K1/2 of the off-state (inactivated conformation): micromolar to submicromolar range
[16]; listed as α-methyl aspartate
  K1/2 of the off-state (inactivated conformation): submicromolar to micromolar range
